In ChEMBL document CHEMBL4689842, “EUbOPEN Chemogenomics Library wave 1” (2021):

Experiments:
Type in all cases: toxicity, cell-based
HEK-293T = assay: Incucyte cell viability with HEK293T; conditions: human, 10 µM, compound concentration 10 uM; further: filed as whole numbers so only -1 and 0 and 1 occur
Fibroblast = assay: Incucyte cell viability with human fibroblast; conditions: 10 µM, compound concentration 10 uM; further: filed as whole numbers so only -1 and 0 and 1 occur
U2OS [1] = assay: Incucyte cell viability with U2OS; conditions: human, 10 µM, compound concentration 10 uM; further: filed as whole numbers so only -1 and 0 and 1 occur
U2OS [2] = assay: Multiplex assay against U2OS; conditions: human
Procedure, shortened: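 Imaging took place on a CQ1 microscope at 37°C and 5% CO2 once compound had been added to live cells stained at seeding with Hoechst33342, BioTracker Green Microtubule Cytoskeleton Dye, MitoTracker Red and Annexin V Alexa Fluor 680. CellPathfinder machine-learning gating classed cells as Hoechst high-intensity objects or normal cells, classed normal cells as having healthy, pyknosed or fragmented nuclei, and classed pyknosed cells as mitotic or apoptotic. Tubulin, mitochondrial-mass and membrane-permeability phenotypes are per cents of the healthy-nucleus cells.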

[3] = 6 h, replicate number 1, timepoint 6 hours
[4] = 12 h, replicate number 1, timepoint 12 hours
[5] = 18 h, replicate number 1, timepoint 18 hours
[6] = 24 h, replicate number 1, timepoint 24 hours
[7] = 12 h, 1 µM, compound concentration 1 uM, replicate 1
[8] = 12 h, 1 µM, compound concentration 1 uM, replicate 2
[9] = 12 h, 10 µM, compound concentration 10 uM, replicate 1
[10] = 12 h, 10 µM, compound concentration 10 uM, replicate 2
[11] = 24 h, 1 µM, compound concentration 1 uM, replicate 1
[12] = 24 h, 1 µM, compound concentration 1 uM, replicate 2
[13] = 24 h, 10 µM, compound concentration 10 uM, replicate 1
[14] = 24 h, 10 µM, compound concentration 10 uM, replicate 2
[15] = 48 h, 1 µM, compound concentration 1 uM, replicate 1
[16] = 48 h, 1 µM, compound concentration 1 uM, replicate 2
[17] = 48 h, 10 µM, compound concentration 10 uM, replicate 1
[18] = 48 h, 10 µM, compound concentration 10 uM, replicate 2

## Cl.Cl.Nc1ncnc2c1c(-c1cccc(OCc3ccccc3)c1)cn2[C@H]1C[C@@H](CN2CCC2)C1
HEK-293T; [3]
  Growth Rate: 0
HEK-293T; [4]
  Growth Rate: 0
HEK-293T; [5]
  Growth Rate: 0
HEK-293T; [6]
  Growth Rate: 0
Fibroblast; [3]
  Growth Rate: 0
Fibroblast; [4]
  Growth Rate: 0
Fibroblast; [5]
  Growth Rate: 0
Fibroblast; [6]
  Growth Rate: 0
U2OS [1]; 0 h, replicate number 1, timepoint 0 hours
  Growth Rate: 0
U2OS [1]; [3]
  Growth Rate: 0
U2OS [1]; [4]
  Growth Rate: 0
U2OS [1]; 12 h, replicate number 2, timepoint 12 hours
  Growth Rate: 1
U2OS [1]; [5]
  Growth Rate: 0
U2OS [1]; 18 h, replicate number 2, timepoint 18 hours
  Growth Rate: 1
U2OS [1]; [6]
  Growth Rate: 0
U2OS [2]; [7]
  Population Apoptotic (%): 33%
  Population Fragmented Nuclei (%): 13%
  Population Healthy Nuclei (%): 70%
  Population Hoechst High Intensity Objects (%): 5%
  Population Membrane Permeable-Phenotype (%): 8%
  Population Mitochondria Different-Phenotype (%): 58%
  Population Mitotic Cells (%): 66%
  Population Normal (%): 94%
  Population Pyknosed Nuclei (%): 16%
  Population Tubulin-Different-Phenotype (%): 38%
  Total Cell Count: 176
U2OS [2]; [8]
  Population Apoptotic (%): 29%
  Population Fragmented Nuclei (%): 11%
  Population Healthy Nuclei (%): 67%
  Population Hoechst High Intensity Objects (%): 6%
  Population Membrane Permeable-Phenotype (%): 3%
  Population Mitochondria Different-Phenotype (%): 71%
  Population Mitotic Cells (%): 70%
  Population Normal (%): 93%
  Population Pyknosed Nuclei (%): 20%
  Population Tubulin-Different-Phenotype (%): 52%
  Total Cell Count: 55
U2OS [2]; [9]
  Population Apoptotic (%): 81%
  Population Fragmented Nuclei (%): 23%
  Population Healthy Nuclei (%): 41%
  Population Hoechst High Intensity Objects (%): 9%
  Population Membrane Permeable-Phenotype (%): 67%
  Population Mitochondria Different-Phenotype (%): 100%
  Population Mitotic Cells (%): 18%
  Population Normal (%): 90%
  Population Pyknosed Nuclei (%): 35%
  Population Tubulin-Different-Phenotype (%): 100%
  Total Cell Count: 135
U2OS [2]; [10]
  Population Apoptotic (%): 85%
  Population Fragmented Nuclei (%): 22%
  Population Healthy Nuclei (%): 47%
  Population Hoechst High Intensity Objects (%): 8%
  Population Membrane Permeable-Phenotype (%): 77%
  Population Mitochondria Different-Phenotype (%): 97%
  Population Mitotic Cells (%): 14%
  Population Normal (%): 91%
  Population Pyknosed Nuclei (%): 29%
  Population Tubulin-Different-Phenotype (%): 97%
  Total Cell Count: 90
U2OS [2]; [11]
  Population Apoptotic (%): 56%
  Population Fragmented Nuclei (%): 10%
  Population Healthy Nuclei (%): 69%
  Population Hoechst High Intensity Objects (%): 4%
  Population Membrane Permeable-Phenotype (%): 5%
  Population Mitochondria Different-Phenotype (%): 62%
  Population Mitotic Cells (%): 43%
  Population Normal (%): 95%
  Population Pyknosed Nuclei (%): 20%
  Population Tubulin-Different-Phenotype (%): 34%
  Total Cell Count: 176
U2OS [2]; [12]
  Population Apoptotic (%): 28%
  Population Fragmented Nuclei (%): 13%
  Population Healthy Nuclei (%): 64%
  Population Hoechst High Intensity Objects (%): 6%
  Population Membrane Permeable-Phenotype (%): 4%
  Population Mitochondria Different-Phenotype (%): 68%
  Population Mitotic Cells (%): 71%
  Population Normal (%): 93%
  Population Pyknosed Nuclei (%): 21%
  Population Tubulin-Different-Phenotype (%): 39%
  Total Cell Count: 50
U2OS [2]; [13]
  Population Apoptotic (%): 90%
  Population Fragmented Nuclei (%): 25%
  Population Healthy Nuclei (%): 30%
  Population Membrane Permeable-Phenotype (%): 92%
  Population Mitochondria Different-Phenotype (%): 100%
  Population Mitotic Cells (%): 9%
  Population Pyknosed Nuclei (%): 43%
  Population Tubulin-Different-Phenotype (%): 100%
  Total Cell Count: 157
U2OS [2]; [14]
  Population Apoptotic (%): 92%
  Population Fragmented Nuclei (%): 21%
  Population Healthy Nuclei (%): 35%
  Population Hoechst High Intensity Objects (%): 9%
  Population Membrane Permeable-Phenotype (%): 93%
  Population Mitochondria Different-Phenotype (%): 96%
  Population Mitotic Cells (%): 7%
  Population Normal (%): 90%
  Population Pyknosed Nuclei (%): 42%
  Population Tubulin-Different-Phenotype (%): 96%
  Total Cell Count: 104
U2OS [2]; [15]
  Population Apoptotic (%): 65%
  Population Fragmented Nuclei (%): 10%
  Population Healthy Nuclei (%): 73%
  Population Hoechst High Intensity Objects (%): 2%
  Population Membrane Permeable-Phenotype (%): 4%
  Population Mitochondria Different-Phenotype (%): 34%
  Population Mitotic Cells (%): 34%
  Population Normal (%): 97%
  Population Pyknosed Nuclei (%): 16%
  Population Tubulin-Different-Phenotype (%): 23%
  Total Cell Count: 182
U2OS [2]; [16]
  Population Apoptotic (%): 47%
  Population Fragmented Nuclei (%): 8%
  Population Healthy Nuclei (%): 76%
  Population Hoechst High Intensity Objects (%): 3%
  Population Membrane Permeable-Phenotype (%): 12%
  Population Mitochondria Different-Phenotype (%): 44%
  Population Mitotic Cells (%): 52%
  Population Normal (%): 96%
  Population Pyknosed Nuclei (%): 15%
  Population Tubulin-Different-Phenotype (%): 26%
  Total Cell Count: 55
U2OS [2]; [17]
  Population Apoptotic (%): 100%
  Population Fragmented Nuclei (%): 30%
  Population Healthy Nuclei (%): 7%
  Population Hoechst High Intensity Objects (%): 12%
  Population Membrane Permeable-Phenotype (%): 100%
  Population Mitochondria Different-Phenotype (%): 100%
  Population Mitotic Cells (%): 0%
  Population Normal (%): 87%
  Population Pyknosed Nuclei (%): 61%
  Population Tubulin-Different-Phenotype (%): 100%
  Total Cell Count: 203
U2OS [2]; [18]
  Population Apoptotic (%): 96%
  Population Fragmented Nuclei (%): 21%
  Population Healthy Nuclei (%): 38%
  Population Hoechst High Intensity Objects (%): 23%
  Population Membrane Permeable-Phenotype (%): 96%
  Population Mitotic Cells (%): 3%
  Population Normal (%): 76%
  Population Pyknosed Nuclei (%): 40%
  Total Cell Count: 130
